# Test results as given in ChEMBL document CHEMBL3797075 (Bioorg Med Chem, 2016).
# Calls of active or inactive are those of the source. The rule behind the calls is not given here.
# What was measured:
# [1] = biological target: T1, Steryl-sulfatase (Homo sapiens) (UniProt P08842); assay: Inhibition of steroid sulfatase (unknown origin) at 10 uM
# T1 sequence (whole entry): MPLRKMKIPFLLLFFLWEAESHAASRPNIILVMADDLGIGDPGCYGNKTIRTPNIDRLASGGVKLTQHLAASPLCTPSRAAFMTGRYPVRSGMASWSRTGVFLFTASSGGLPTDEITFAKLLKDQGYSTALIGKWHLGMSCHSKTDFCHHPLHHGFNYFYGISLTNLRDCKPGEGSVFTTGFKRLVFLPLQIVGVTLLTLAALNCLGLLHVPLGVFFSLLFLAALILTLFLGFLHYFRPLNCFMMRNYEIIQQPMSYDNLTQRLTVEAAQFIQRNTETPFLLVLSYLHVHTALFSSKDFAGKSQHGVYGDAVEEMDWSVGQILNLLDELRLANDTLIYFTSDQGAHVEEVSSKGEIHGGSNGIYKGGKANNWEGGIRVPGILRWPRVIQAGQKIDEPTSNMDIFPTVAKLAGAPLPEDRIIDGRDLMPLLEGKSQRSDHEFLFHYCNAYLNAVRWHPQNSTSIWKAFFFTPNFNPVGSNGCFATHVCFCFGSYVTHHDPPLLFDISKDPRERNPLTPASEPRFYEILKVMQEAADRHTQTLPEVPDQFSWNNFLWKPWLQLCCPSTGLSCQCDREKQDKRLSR
# Procedure, shortened: (§1)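 STS source was lysate of human JEG-3 choriocarcinoma cells at 125 µg protein/mL. Substrate was [³H]E₁S adjusted to 20 µM with unlabelled E₁S. Inhibitor was added at a single 10 µM or at 0.5–20 µM, incubated for 1 h. Product was extracted into toluene, with [4-¹⁴C]E₁ correcting for losses. Values are % inhibition, triplicate mean.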
# [2] = biological target: T1, Steryl-sulfatase (Homo sapiens); assay: Inhibition of steroid sulfatase (unknown origin) at 20 uM; procedure, shortened: as §1
# [3] = biological target: T1, Steryl-sulfatase (Homo sapiens); assay: Inhibition of steroid sulfatase (unknown origin); procedure, shortened: as §1
# [4] = biological target: T1, Steryl-sulfatase (Homo sapiens); assay: Inhibition of steroid sulfatase in human JEG-3 cells assessed as […]Estrone formation using [3H]E1S as substrate at 10 uM; type: cell-based
# Procedure, shortened: (§2)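 Intact JEG-3 monolayers were incubated for 20 h at 37 °C in serum-free EMEM with [³H]E₁S (5 pmol, 60 Ci/mmol), with or without inhibitor. Estrone was separated from E₁S by toluene partition, with [¹⁴C]estrone correcting for recovery. Counts were read by scintillation, and hydrolysed E₁S mass was derived from ³H counts and substrate specific activity. Values are triplicate means.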
# [5] = biological target: T1, Steryl-sulfatase (Homo sapiens); assay: Inhibition of steroid sulfatase in human JEG-3 cells assessed as […]Estrone formation using [3H]E1S as substrate at 20 uM; type: cell-based; procedure, shortened: as §2
# [6] = biological target: T1, Steryl-sulfatase (Homo sapiens); assay: (§3) Inhibition of steroid sulfatase in human JEG-3 cells assessed as […]Estrone formation using [3H]E1S as substrate; type: cell-based; procedure, shortened: as §2
# [7] = biological target: T2, Steryl-sulfatase (Homo sapiens, UniProt P08842); assay: as §3; type: cell-based; procedure, shortened: as §2
# T2 sequence (P08842 whole entry): T1 sequence (whole entry)
Compound,inhibition [1],other results
CNS(=O)(=O)Oc1ccc(NC(=O)C2CCCCC2)cc1,Active,
CCS(=O)(=O)Oc1ccc(NC(=O)C2CCCCC2)cc1,Active,
CN(C)S(=O)(=O)Oc1ccc(NC(=O)C2CCCCC2)cc1,Active,
CNS(=O)(=O)Oc1ccc(NC(=O)C2CCCC2)cc1,Active,

# Further lines, with some results ahead:
inhibition [1],Compound,other results
Active,Cc1ccc(S(=O)(=O)Oc2ccc(NC(=O)C3CCCCC3)cc2)cc1,
55.7%,NS(=O)(=O)Oc1ccc(NC(=O)C2CCCCC2)cc1,inhibition [2]: 72%; inhibition [3]: Dose-dependent effect; inhibition [4]: 86.1%; inhibition [5]: 93.9%; inhibition [6]: Dose-dependent effect; IC50 [7]: 421 nM
Active,Cc1ccc(S(=O)(=O)Oc2ccc(NC(=O)C3CCCC3)cc2)cc1,
